Test results as given in article PMC12744307 (ACS infectious diseases, 2023).
Values after ≈ are worked out from the molar mass of the structure shown. Where two headings read alike, the source gives them in different places. Ends that are not written are not given here.

Columns and labels:
[1] = Effect of MHB dilution on antimicrobial activity of a panel of antibiotics; type: cell-based; conditions: MHB from 100% to 12.5% (Figure S2)
S. aureus USA300 = test: microbe, parasite or virus in culture; type: cell-based, Staphylococcus aureus; conditions: for MIC: Staphylococcus aureus
E. coli E423–17 = type: cell-based, Escherichia coli
P. aeruginosa 152 = type: cell-based, Pseudomonas aeruginosa
E. coli membrane = test: Membrane permeabilization; type: cell-based, Escherichia coli; conditions: Figure S4A
S. aureus USA300 LAC = type: cell-based, Staphylococcus aureus; conditions: 17 passages at sub-MIC, MHB
A. baumannii B28–16 = type: cell-based, Acinetobacter baumannii
[2] = tested on: preformed biofilms of S. aureus USA300 LAC; test: Disruption of preformed biofilms; type: cell-based, Staphylococcus aureus; conditions: 100% MHB, 24 h treatment, XTT
Procedure, shortened: (§1)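 Biofilms grown from an exponential-phase culture (OD600 ~0.4) for 24 h at 37°C in TSB, then washed with PBS to remove planktonic cells. Treated with peptide in MHB (different strengths) for 24 h at 37°C. Live cells measured with XTT in TSB (2 h, 37°C, A450), blanked on medium with XTT. Results given as % of water-treated biofilm, mean ± SD, one-way ANOVA.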

[3] = tested on: preformed biofilms of E. coli E423–17; test: Disruption of preformed biofilms; type: cell-based, Escherichia coli
Procedure, shortened: as §1

[4] = tested on: S. aureus USA300 membrane; test: Membrane depolarization; type: cell-based, Staphylococcus aureus; conditions: peptide up to 2× MIC; Triton X-100 0.1% (Figure 5C)
Procedure, shortened: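 Exponential-phase MRSA USA300 grown in TSB, washed, and resuspended in 2 volumes of PBS with 25 mM glucose. Energised for 15 min at 37°C, then given 500 nM (final) DiBAC4(3). Baseline fluorescence (ex 485/em 520 nm) read for 20 min; peptide then added and reading continued for 40 min. Triton X-100 (0.1%) was the positive control.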

[5] = MRSA|USA300, pH 6.3, read-out: Antimicrobial activity (MIC), MRSA in MHB, pH 6.3
[6] = MRSA|USA300, pH 7.2, read-out: Antimicrobial activity (MIC), MRSA in MHB, pH 7.2
[7] = MRSA|USA300, read-out: Antimicrobial activity (MIC), MRSA in MHB, 10% human serum
[8] = MRSA|USA300, read-out: Antimicrobial activity (MIC), MRSA in MHB, NaCl (150 mM)

CN[C@H](CC(C)C)C(=O)N[C@H]1C(=O)N[C@@H](CC(N)=O)C(=O)N[C@H]2C(=O)N[C@H]3C(=O)N[C@H](C(=O)N[C@H](C(=O)O)c4cc(O)cc(O)c4-c4cc3ccc4O)[C@H](O)c3ccc(c(Cl)c3)Oc3cc2cc(c3O[C@@H]2O[C@H](CO)[C@@H](O)[C@H](O)[C@H]2O[C@H]2C[C@](C)(N)[C@H](O)[C@H](C)O2)Oc2ccc(cc2Cl)[C@H]1O [Vancomycin]
Change in MIC with the dilution of MHB [1]: essentially no changes in antibacterial activity
MIC (S. aureus USA300; [5]): 0.5 µM (≈ 0.725 µg/mL)
MIC (S. aureus USA300; [6]): 0.5 µM (≈ 0.725 µg/mL)
MIC (S. aureus USA300; [7]): 0.5 µM (≈ 0.725 µg/mL)
MIC (S. aureus USA300; [8]): 0.5 to 1 µM (≈ 0.725 to 1.45 µg/mL)

C/C(=C\C(=O)OCCCCCCCCC(=O)O)C[C@@H]1OC[C@H](C[C@@H]2O[C@H]2[C@@H](C)[C@H](C)O)[C@@H](O)[C@H]1O [Muporicin]
Change in MIC with the dilution of MHB [1]: essentially no changes in antibacterial activity
Antimicrobial activity (MIC) (S. aureus USA300; MRSA in MHB, 10% human serum): 4 µM
Antimicrobial activity (MIC) (S. aureus USA300; MRSA in MHB, 20% human serum): 4 µM
Antimicrobial activity (MIC) (S. aureus USA300; MRSA in MHB, NaCl (150 mM)): 1 µM
Antimicrobial activity (MIC) (S. aureus USA300; MRSA in MHB, pH 6.3): 0.5 µM
Antimicrobial activity (MIC) (S. aureus USA300; MRSA in MHB, pH 7.2): 1 µM

RRWWRWWL-NH2 [W544]
Activity (MIC), E. coli (E. coli E423–17; E423–17): 4 µM
Toxicity to HaCaT cells (viability) (human skin HaCaT cells): more toxic than other peptides
Activity (MIC), P. aeruginosa (P. aeruginosa 152): 4 µM
Activity (MIC), S. aureus (S. aureus USA300; USA300): 4 µM

NC[C@H]1O[C@H](O[C@H]2[C@H](O)[C@@H](O[C@H]3O[C@H](CO)[C@@H](O)[C@H](N)[C@H]3O)[C@H](N)C[C@@H]2N)[C@H](N)C[C@@H]1O [Tobramycin]
Change in MIC with the dilution of MHB [1]: essentially no changes in antibacterial activity
MIC (S. aureus USA300; [8]): 4 µM (≈ 1.87 µg/mL)

CCCCCCCCCC(=O)N[C@@H](Cc1c[nH]c2ccccc12)C(=O)N[C@H](CC(N)=O)C(=O)N[C@@H](CC(=O)O)C(=O)N[C@@H]1C(=O)NCC(=O)N[C@@H](CCCN)C(=O)N[C@@H](CC(=O)O)C(=O)N[C@H](C)C(=O)N[C@@H](CC(=O)O)C(=O)NCC(=O)N[C@H](CO)C(=O)N[C@@H]([C@H](C)CC(=O)O)C(=O)N[C@@H](CC(=O)c2ccccc2N)C(=O)O[C@@H]1C [Daptomycin]
Antimicrobial activity (MIC) (S. aureus USA300; USA300): 1 µM
Antimicrobial activity (MIC) (S. aureus USA300; USA300, pH 6.3): 1 µM
Antimicrobial activity (MIC) (S. aureus USA300; USA300, pH 7.2): 1 µM

colistin
Membrane permeation (PI fluorescence) (E. coli membrane): powerful membrane permeator

CCOc1ccc2ccccc2c1C(=O)N[C@@H]1C(=O)N2[C@@H]1SC(C)(C)[C@@H]2C(=O)O [Nafcillin]
Change in MIC with the dilution of MHB [1]: small changes in MIC values
Fold increase of MIC after multiple passages (S. aureus USA300 LAC): 32 fold
MIC (S. aureus USA300; [7]): 16 µM (≈ 6.63 µg/mL)
MIC (S. aureus USA300; [8]): 32 µM (≈ 13.3 µg/mL)

KRWWQRWK-NH2 [W541]
Activity (MIC), E. coli (E. coli E423–17; E423–17): 8 µM
Activity (MIC), P. aeruginosa (P. aeruginosa 152): >32 µM

KRWWQWWK-NH2 [W542]
Activity (MIC), A. baumannii (A. baumannii B28–16): 32 µM
Activity (MIC), E. coli (E. coli E423–17; E423–17): 4 µM
Activity (MIC), P. aeruginosa (P. aeruginosa 152): 4 to 8 µM
Activity (MIC), S. aureus (S. aureus USA300; USA300): 8 µM

CC[C@H](C)[C@H](NC(=O)[C@H](CCCCN)NC(=O)[C@H](CCC(=O)O)NC(=O)[C@H](CCCCN)NC(=O)[C@H](CO)NC(=O)[C@H](CCCCN)NC(=O)[C@H](CCCNC(=N)N)NC(=O)[C@H](Cc1ccccc1)NC(=O)[C@H](Cc1ccccc1)NC(=O)[C@H](CC(=O)O)NC(=O)CNC(=O)[C@H](CC(C)C)NC(=O)[C@@H](N)CC(C)C)C(=O)NCC(=O)N[C@@H](CCCCN)C(=O)N[C@@H](CCC(=O)O)C(=O)N[C@@H](Cc1ccccc1)C(=O)N[C@@H](CCCCN)C(=O)N[C@@H](CCCNC(=N)N)C(=O)N[C@H](C(=O)N[C@H](C(=O)N[C@@H](CCC(N)=O)C(=O)N[C@@H](CCCNC(=N)N)C(=O)N[C@H](C(=O)N[C@@H](CCCCN)C(=O)N[C@@H](CC(=O)O)C(=O)N[C@@H](Cc1ccccc1)C(=O)N[C@@H](CC(C)C)C(=O)N[C@@H](CCCNC(=N)N)C(=O)N[C@@H](CC(N)=O)C(=O)N[C@@H](CC(C)C)C(=O)N[C@H](C(=O)N1CCC[C@H]1C(=O)N[C@@H](CCCNC(=N)N)C(=O)N[C@H](C(=O)N[C@@H](CCC(=O)O)C(=O)N[C@@H](CO)C(=O)O)[C@@H](C)O)C(C)C)[C@@H](C)CC)C(C)C)[C@@H](C)CC [LL-37]
Antibiofilm activity against 24 h preformed biofilms [2]: essentially no antibiofilm activity
Activity (MIC), screen of LL-37 fragments (E. coli E423–17; 100% MHB, rich media (Figure 3)): active
Antimicrobial activity (MIC) in cell culturing media (E. coli E423–17; RPMI and DMEM media (Table S2)): remained active
Effect on biofilms with increase in peptide concentration ([3]; 12.5% MHB (Figure S1)): dose-dependent antibiofilm effect is clear
Effect on biofilms with increase in peptide concentration ([3]; 100% MHB (Figure S1)): subtle effect
Activity (MIC), screen of LL-37 fragments (S. aureus USA300; 12.5% MHB (Figure 3)): became active
Activity (MIC), screen of LL-37 fragments (S. aureus USA300; 100% MHB (Figure 3)): did not display any activity
Antimicrobial activity (MIC) in cell culturing media (S. aureus USA300; RPMI and DMEM media (Table S2)): remained active

KEKIGKEFKR-NH2 (C-terminus assumed) [KE-10]
Antimicrobial activity (MIC) in cell culturing media (S. aureus USA300; USA300): > 64 µM

Triton X-100
Membrane depolarization [4]: strong membrane depolarization

CNC(C)C1CCC(N)C(OC2C(N)CC(N)C(OC3OCC(C)(O)C(NC)C3O)C2O)O1 (centres unmarked) [Gentamicin]
Membrane permeation (PI fluorescence) (E. coli membrane): did not permeate the E. coli membrane
MIC (S. aureus USA300; [5]): 1 to 2 µM (≈ 0.478 to 0.955 µg/mL)
MIC (S. aureus USA300; [6]): 0.5 µM (≈ 0.239 µg/mL)
MIC (S. aureus USA300; [7]): 0.5 to 1 µM (≈ 0.239 to 0.478 µg/mL)
MIC (S. aureus USA300; [8]): 1 µM (≈ 0.478 µg/mL)

KRIWQRIK-NH2 [W539]
Activity (MIC), P. aeruginosa (P. aeruginosa 152): >32 µM

CC(=O)NC[C@H]1CN(c2ccc(N3CCOCC3)c(F)c2)C(=O)O1 [Linezolid]
Change in MIC with the dilution of MHB [1]: essentially no changes in antibacterial activity
MIC (S. aureus USA300; [5]): 8 µM (≈ 2.7 µg/mL)
MIC (S. aureus USA300; [6]): 8 µM (≈ 2.7 µg/mL)
MIC (S. aureus USA300; [7]): 8 µM (≈ 2.7 µg/mL)

KRIVQRIK-NH2 [W538]
Activity (MIC), screen of LL-37 fragments (E. coli E423–17; E423–17): 8 µM
Activity (MIC), P. aeruginosa (P. aeruginosa 152): >32 µM

RIKDFLRNLV-NH2 (C-terminus assumed) [RIK-10]
Activity (MIC), screen of LL-37 fragments (E. coli E423–17; E423–17): 16 µM
Antimicrobial activity (MIC) in DMEM (E. coli E423–17; E423–17): 8 µM
Antimicrobial activity in RPMI (E. coli E423–17; RPMI (Table S2)): poor activity
Activity (MIC), screen of LL-37 fragments (S. aureus USA300; 12.5% MHB (Figure 3)): became active
Antimicrobial activity (MIC) in cell culturing media (S. aureus USA300; RPMI and DMEM media (Table S2)): poor activity

KRIWQRWK-NH2 [W540]
Toxicity to HaCaT cells (viability) (human skin HaCaT cells): more toxic than other peptides
Activity (MIC), P. aeruginosa (P. aeruginosa 152): >32 µM

RRWWRWWR-NH2 [W543]
Activity (MIC), E. coli (E. coli E423–17; E423–17): 8 µM
Toxicity to HaCaT cells (viability) (human skin HaCaT cells): least toxic
Activity (MIC), P. aeruginosa (P. aeruginosa 152): 8 µM
Antimicrobial activity (MIC) (S. aureus USA300; USA300): 8 µM
Antimicrobial activity (MIC) (S. aureus USA300; USA300, pH 7.2): 8 µM

NCC[C@H](O)C(=O)N[C@@H]1C[C@H](N)[C@@H](O[C@H]2O[C@H](CN)[C@@H](O)[C@H](O)[C@H]2O)[C@H](O)[C@H]1O[C@H]1O[C@H](CO)[C@@H](O)[C@H](N)[C@H]1O [Amikacin]
Change in MIC with the dilution of MHB [1]: small changes in MIC values
MIC (S. aureus USA300; [7]): 32 µM (≈ 18.7 µg/mL)
MIC (S. aureus USA300; [8]): 32 µM (≈ 18.7 µg/mL)
